Active and inactive are the calls of the source. The calls are words filed in the database; no cut-off is given here.
Key:
[1] = biological target: T1, Protein deacetylase HDAC6 (Homo sapiens, UniProt Q9UBN7); assay: Inhibition of N-terminal GST tagged human recombinant HDAC6 (1 to 1215 residues) expressed in Sf9 insect cells using Z-Lys(Ac)-AMC as fluorogenic substrate preincubated for 60 mins followed by substrate addition and measured after 90 mins by microplate reader analysis
T1 sequence (Q9UBN7 whole entry): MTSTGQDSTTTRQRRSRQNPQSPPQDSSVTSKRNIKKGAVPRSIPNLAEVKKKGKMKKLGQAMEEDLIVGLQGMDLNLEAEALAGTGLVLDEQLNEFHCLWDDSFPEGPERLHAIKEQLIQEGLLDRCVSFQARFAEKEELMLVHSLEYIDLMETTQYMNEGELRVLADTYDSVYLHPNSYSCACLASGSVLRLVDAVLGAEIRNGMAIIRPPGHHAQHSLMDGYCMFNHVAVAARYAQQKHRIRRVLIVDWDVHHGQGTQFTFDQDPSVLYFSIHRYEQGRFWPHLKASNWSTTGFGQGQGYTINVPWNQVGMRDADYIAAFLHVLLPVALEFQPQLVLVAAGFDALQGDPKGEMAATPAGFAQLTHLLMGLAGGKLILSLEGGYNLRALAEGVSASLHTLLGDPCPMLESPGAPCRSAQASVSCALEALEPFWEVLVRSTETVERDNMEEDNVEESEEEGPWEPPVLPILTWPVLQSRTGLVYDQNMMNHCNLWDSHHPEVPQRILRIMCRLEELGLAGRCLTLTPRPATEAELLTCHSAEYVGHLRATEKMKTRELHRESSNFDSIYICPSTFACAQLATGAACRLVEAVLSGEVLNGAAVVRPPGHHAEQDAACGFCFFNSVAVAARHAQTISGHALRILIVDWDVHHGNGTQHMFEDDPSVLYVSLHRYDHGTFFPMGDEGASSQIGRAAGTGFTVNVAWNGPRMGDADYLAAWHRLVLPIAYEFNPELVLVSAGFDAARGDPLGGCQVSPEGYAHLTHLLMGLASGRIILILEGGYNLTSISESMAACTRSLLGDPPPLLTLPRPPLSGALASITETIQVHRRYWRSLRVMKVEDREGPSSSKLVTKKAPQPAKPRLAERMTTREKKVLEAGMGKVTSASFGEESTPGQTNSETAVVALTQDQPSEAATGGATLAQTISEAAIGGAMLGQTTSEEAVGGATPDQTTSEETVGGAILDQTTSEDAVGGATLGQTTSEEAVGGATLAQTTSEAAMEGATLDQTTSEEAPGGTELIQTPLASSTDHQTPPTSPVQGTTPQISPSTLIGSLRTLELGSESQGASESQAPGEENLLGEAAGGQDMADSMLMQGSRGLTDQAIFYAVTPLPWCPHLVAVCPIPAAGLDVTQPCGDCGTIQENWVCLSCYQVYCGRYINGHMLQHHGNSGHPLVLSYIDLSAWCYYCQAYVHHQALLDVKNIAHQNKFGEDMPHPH

[2] = biological target: Histone deacetylase 1 (Homo sapiens) (UniProt Q13547); assay: Inhibition of C-terminal 6His/FLAG tagged human recombinant HDAC1 (1 to 482 residues) […] expressed in Sf9 insect cells using Z-Lys(Ac)-AMC as fluorogenic substrate at 10 uM preincubated for 60 mins followed by substrate addition and measured after 90 mins by microplate reader analysis relative to control; settings: time 150.0 min
Sequence of Histone deacetylase 1 (Homo sapiens) (Q13547 whole entry, the tested form may be a part): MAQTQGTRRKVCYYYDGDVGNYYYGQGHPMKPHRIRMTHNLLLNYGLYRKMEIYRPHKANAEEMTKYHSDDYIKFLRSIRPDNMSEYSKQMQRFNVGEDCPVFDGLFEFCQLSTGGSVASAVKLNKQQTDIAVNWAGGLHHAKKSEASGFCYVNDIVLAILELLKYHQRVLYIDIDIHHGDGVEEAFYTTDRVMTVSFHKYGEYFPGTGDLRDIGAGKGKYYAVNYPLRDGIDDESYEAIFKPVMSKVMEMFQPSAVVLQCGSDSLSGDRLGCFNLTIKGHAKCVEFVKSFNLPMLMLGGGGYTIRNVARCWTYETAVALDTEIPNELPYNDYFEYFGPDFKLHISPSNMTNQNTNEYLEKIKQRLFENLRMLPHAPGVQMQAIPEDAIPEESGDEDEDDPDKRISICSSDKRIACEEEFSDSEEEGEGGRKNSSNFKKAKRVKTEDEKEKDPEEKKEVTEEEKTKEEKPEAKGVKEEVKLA
Method in brief: (§1)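 Human recombinant enzyme was preincubated with 3-fold inhibitor dilutions for 60 min at 25 °C in Tris-HCl pH 8.0 buffer with BSA. ZMAL (75 μM solution) was then added, and the mix was incubated 90 min at 37 °C (max 1% DMSO). Trypsin was added for 30 min at 37 °C, and fluorescence was read at ex 355/em 460. Tested at least twice in duplicate.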

[3] = biological target: Histone deacetylase 3/Nuclear receptor corepressor 2 (HDAC3/NCoR2) (Homo sapiens) (UniProt O15379+Q9Y618); assay: Inhibition of C-terminal His-tagged human HDAC3 (1 to 428 residues)/N-terminal GST tagged human NcoR2 (395 to 489 residues) expressed in Sf9 insect cells using Z-Lys(Ac)-AMC as fluorogenic substrate at 10 uM preincubated for 60 mins followed by substrate addition and measured after 90 mins by microplate reader analysis relative to control; settings: time 150.0 min; method in brief: as §1
[4] = system: T2, Histone deacetylase 6 (Danio rerio), F8W4B7 [H573A]; assay: Irreversible inhibition of Danio rerio HDAC6 H573A mutant catalytic domain 2 assessed as enzyme catalysed ring opening by measuring reduction in 2-(Benzylamino)pyrimidine-5-carbohydrazide formation at 100 uM incubated overnight by LC-MS analysis
T2 sequence (whole entry): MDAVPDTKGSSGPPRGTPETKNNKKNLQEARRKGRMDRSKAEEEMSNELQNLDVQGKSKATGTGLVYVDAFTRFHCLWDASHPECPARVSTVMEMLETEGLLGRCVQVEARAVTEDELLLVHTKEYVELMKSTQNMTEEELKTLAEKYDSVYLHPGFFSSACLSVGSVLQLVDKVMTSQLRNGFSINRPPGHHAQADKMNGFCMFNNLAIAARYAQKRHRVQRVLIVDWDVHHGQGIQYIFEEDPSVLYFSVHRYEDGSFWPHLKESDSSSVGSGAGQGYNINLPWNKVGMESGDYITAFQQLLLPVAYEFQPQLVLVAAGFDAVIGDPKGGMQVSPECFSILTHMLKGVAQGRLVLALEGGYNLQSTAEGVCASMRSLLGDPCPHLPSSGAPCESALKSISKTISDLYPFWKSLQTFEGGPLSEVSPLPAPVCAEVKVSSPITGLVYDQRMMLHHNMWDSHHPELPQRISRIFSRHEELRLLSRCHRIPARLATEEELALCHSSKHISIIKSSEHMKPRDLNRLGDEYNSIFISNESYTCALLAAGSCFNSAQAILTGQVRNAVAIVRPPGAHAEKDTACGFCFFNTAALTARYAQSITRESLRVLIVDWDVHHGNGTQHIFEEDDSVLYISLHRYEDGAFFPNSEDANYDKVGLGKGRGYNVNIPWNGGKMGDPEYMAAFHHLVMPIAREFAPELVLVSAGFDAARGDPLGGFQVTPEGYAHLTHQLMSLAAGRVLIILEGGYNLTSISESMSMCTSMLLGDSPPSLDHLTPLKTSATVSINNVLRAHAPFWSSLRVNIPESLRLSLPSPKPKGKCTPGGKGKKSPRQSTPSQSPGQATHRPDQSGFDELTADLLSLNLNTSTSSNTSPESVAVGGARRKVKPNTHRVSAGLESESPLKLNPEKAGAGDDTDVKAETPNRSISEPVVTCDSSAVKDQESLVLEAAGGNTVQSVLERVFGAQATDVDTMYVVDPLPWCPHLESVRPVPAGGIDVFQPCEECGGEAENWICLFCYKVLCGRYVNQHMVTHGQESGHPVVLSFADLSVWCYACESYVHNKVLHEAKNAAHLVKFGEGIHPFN
Method in brief: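 Zebrafish HDAC6 CD2 mutants were made by site-directed mutagenesis and expressed in BL21(DE3). Enzyme at 50 μM was incubated overnight with 100 μM inhibitor in 50 mM HEPES pH 7.5, 100 mM KCl, 1 mM TCEP, 5% glycerol; an enzyme-free control was included. Protein was methanol-precipitated and filtered, and products were analysed by C18 UPLC-MS with a 2-min gradient.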

SMILES	IC50 [1]	inhibition [2]	inhibition [3]	inhibition [4]
FC(F)(F)c1nnc(-c2cnc(NCc3ccccc3)nc2)o1	531 nM	< 15%	< 15%	Active
FC(F)c1nnc(-c2cnc(NCc3ccccc3)nc2)o1	193 nM	< 15%	< 15%	Active

Reference: ChEMBL document CHEMBL5365542, “Difluoromethyl-1,3,4-oxadiazoles Are Selective, Mechanism-Based, and Essentially Irreversible Inhibitors of Histone Deacetylase 6” (J Med Chem, 2023)
